Results from paper PMC3145891 (Naunyn-Schmiedeberg's Archives of Pharmacology, 2011).

How the values were obtained:
[1] = test system: cGMP antibody (ENZO cGMP-EIA); assay: ENZO cGMP-EIA, acetylation protocol; type: binding
[2] = test system: cGMP antibody (IBL cGMP-RIA); assay: IBL cGMP-RIA; type: binding; settings: EC50cGMP/EC50Analog
[3] = Lipophilicity; type: physicochemical; settings: calculated from log Kw data, cGMP scale
[4] = test system: cAMP antibody (ENZO cAMP-EIA); assay: ENZO cAMP-EIA, acetylation protocol; type: binding; settings: EC50cAMP/EC50Analog, acetylated
[5] = test system: PKA (VASP phosphorylation) in human platelets; assay: VASP phosphorylation western blot, pVASP Ser-157; type: cell-based
Procedure, shortened: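 Washed human platelets were exposed to various analog concentrations for the indicated times. Protein extracts (10 µg) were run on 9% reducing SDS-PAGE and wet-blotted to nitrocellulose. Blots were blocked in 3% milk/Tris-saline-Tween and probed 1:10,000 with 16C2 (pVASP Ser-239, PKG site) or 5C6 (pVASP Ser-157, PKA site). HRP goat anti-mouse (1:5,000) and ECL gave detection.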

[6] = test system: cAMP antibody (ENZO cAMP-EIA); assay: ENZO cAMP-EIA, non-acetylated; type: binding; settings: non-acetylated cAMP-EIA from ENZO
[7] = test system: human platelets; assay: Cell membrane permeability in washed human platelets; type: in vitro ADME
Procedure, shortened: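 Human blood from medication-free donors was collected into citrate–EGTA buffer. Platelet-rich plasma (300×g) was pelleted (380×g), washed in Hepes buffer pH 7.4 and used at 3 × 10^8 platelets/ml. Cells were exposed to analogs at 37°C, normally for 20 min or over a time course. They were lysed in […] buffer pH 8.1 with 1 mM IBMX on ice, then freeze/thaw and needle disruption. Lyophilized supernatant went to EIA, assuming a 5.2 fl cell volume.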

[8] = test system: CHO cells; assay: Cell membrane permeability in CHO cells; type: in vitro ADME, Chinese hamster; settings: serum-free medium, normally 20 min
Procedure, shortened: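 CHO cells were grown in DMEM with 10% FBS and 1% penicillin/streptomycin at 37°C, 5% CO2. Cells were exposed to various analog concentrations in serum-free medium, normally for 20 min, then PBS-washed. Lysis used hypotonic buffer on ice for 30 min, scraping, liquid-nitrogen freeze/thaw and needle disruption. Cleared supernatant was lyophilized for EIA. Intracellular concentration assumed a 1.5 pl cell volume; % permeability = intracellular/extracellular […].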

Row | SMILES | Cross-reactivity / binding to the cGMP antibody in the EIA, result in words [1] | Specificity ENZO cGMP-EIA ([1]; EC50cGMP/EC50Analog, acetylated) | Specificity IBL cGMP-RIA [2] | Relative lipophilicity [3] | Specificity ENZO cAMP-EIA [4] | VASP phosphorylation (PKA site), result in words [5] | Relative binding EC50cAMP/EC50Analog [6] | Diffusion into the cell, result in words ([7]; compounds with log Kw < 1) | cNMP conc. inside platelets (% of external) ([7]; washed human platelets, 37°C, normally 20 min) [%] | cNMP conc. inside CHO cells (% of external) [8] [%]
1 | O=c1c2nc(Br)n([C@@H]3O[C@@H]4CO[P@@](O)(=S)O[C@H]4[C@H]3O)c2nc2[nH]c(-c3ccccc3)cn12 (single isomer, unassigned) [Rp-8-Br-PET-cGMPS] | does not bind | 0.002 | 0.011 | 200 |  |  |  |  |  | 
2 | Nc1ncnc2c1ncn2[C@H]1C[C@@H]2OP(=O)(O)OC[C@H]2O1 [2′-dcAMP, 2`- Deoxyadenosine- 3`,5`- cyclic monophosphate] |  |  |  |  | 0.034 | no VASP phosphorylation | 0.22 | too hydrophilic for any diffusion into the cell | 0.2 ± 0.3 | 0.1 ± 0.2
